# Measurements collected from several papers.
# Protocols differ between the studies behind these lines.
# JAK1 JH1: Tyrosine-protein kinase JAK1, JH1 (JAK1, Homo sapiens, UniProt P23458)
# JAK1: Tyrosine-protein kinase JAK1 (JAK1, Homo sapiens, UniProt P23458)
# JAK1 JH2: Tyrosine-protein kinase JAK1, JH2 (JAK1, Homo sapiens, UniProt P23458)
SMILES,target,read-out,method,tested at,remaining binding [%]
CCN1CCN(Cc2ccc(C(=O)Nc3ccc(C)c(Oc4ccc5c(c4)CC(=O)N5)c3)cc2C(F)(F)F)CC1,JAK1 JH1,binding,competition with immobilised ligand,1 µM,76
O=C(c1ccc(Nc2ncc(Cl)c(-c3ccc(Cl)s3)n2)cc1)N1CCC(N2CCCC2)CC1,JAK1 JH1,binding,competition with immobilised ligand,1 µM,8.6
F[C@@H]1CCN(c2nccc(-c3cnn4ncccc34)n2)C1,JAK1,binding,,1 µM,100
O=C(c1ccc(Nc2nccc(-c3cc4ccccc4s3)n2)cc1)N1CCC(N2CCCC2)CC1,JAK1 JH2,binding,competition with immobilised ligand,1 µM,3.6
COc1ccnn2ncc(-c3ccnc(N(C)C)n3)c12,JAK1,binding,,1 µM,74
COc1cnc(Nc2cccc(S(N)(=O)=O)c2)nc1N1CCN(c2ccccc2)C(=O)C1,JAK1 JH1,binding,competition with immobilised ligand,1 µM,85
CCS(=O)(=O)c1cc2cc(C[C@](O)(CC(C)(C)c3ccc(F)cc3C(N)=O)C(F)(F)F)[nH]c2cn1,JAK1 JH2,cell-free assay,competition with immobilised ligand,1 µM,95
COc1cnc(Nc2cccc(S(N)(=O)=O)c2)nc1N1CCN(c2ccccc2)CC1,JAK1 JH2,binding,competition with immobilised ligand,1 µM,28
CC1CCCN1c1nccc(-c2cnn3ncccc23)n1 (centres unmarked),JAK1,binding,,1 µM,100
O=C(Nc1c[nH]nc1C(=O)NC1CCNCC1)c1cc(F)cc(F)c1,JAK1 JH1,binding,competition with immobilised ligand,1 µM,88
C[C@H](c1cccc(C#N)c1)n1cc(Cl)cc(C(N)=O)c1=N,JAK1 JH1,cell-free assay,competition with immobilised ligand,1 µM,57
c1cncc(-c2cccc(Nc3nccc(NC4CCCCC4)n3)c2)c1,JAK1 JH1,binding,competition with immobilised ligand,10 µM,14
CO[C@H]1CC[C@H](CNc2ccc(S(=O)(=O)NC(=O)c3ccc(N4CCN(CC5=C(c6ccc(Cl)cc6)CC(C)(C)CC5)CC4)cc3Oc3cnc4[nH]ccc4c3)cc2[N+](=O)[O-])CC1,JAK1 JH2,cell-free assay,competition with immobilised ligand,1 µM,100
O=C(NCCCN1CCOCC1)c1ccc(Nc2ncc(Cl)c(-c3ccc(Cl)s3)n2)cc1,JAK1 JH2,binding,competition with immobilised ligand,1 µM,46
CN(C)c1nccc(-c2cnc3ncccn23)n1,JAK1,binding,,1 µM,67
CS(=O)(=O)NCC[C@H](NC(=O)c1cncc2c1cnn2-c1ccc(F)cc1)c1ccnc(S(C)(=O)=O)c1,JAK1 JH2,cell-free assay,competition with immobilised ligand,1 µM,100
N[C@@H]1CCN(c2nccc(-c3cnn4ncccc34)n2)C1,JAK1 JH1,cell-free assay,competition with immobilised ligand,1 µM,100
CCC(=N\O)/C(C)=C/c1ccc(F)cc1,JAK1 JH2,cell-free assay,competition with immobilised ligand,1 µM,88
CN(C)c1ncc(F)c(-c2cnn3ncccc23)n1,JAK1,binding,,1 µM,89
CN1CCN(c2ccc(Nc3nccc(-c4ccccc4)n3)cc2C(F)(F)F)CC1,JAK1,binding,,10 µM,0.45
